# Laboratory results from paper PMC4227764 (Nucleic Acids Research, 2014).
# Like-named read-outs stand apart in the source and are kept apart here.
# Legend:
# B. subtilis RNase P = target: T1, B. subtilis RNase P (Bacillus subtilis, UniProt P25814); experiment: RNase P cleavage activity in response to HTS reagents; assay type: biochemical
# T1 sequence (P25814 1-116): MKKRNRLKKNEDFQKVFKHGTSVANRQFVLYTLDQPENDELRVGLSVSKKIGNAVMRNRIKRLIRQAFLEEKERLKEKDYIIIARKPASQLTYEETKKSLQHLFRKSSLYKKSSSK
# How it was run: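 B. subtilis holoenzyme formed by adding P protein to refolded P RNA, 30 min at 37°C. Enzyme pre-incubated 30 min with 2% DMSO at 30°C. Reaction started with an equal volume of Fl-pre-tRNAAsp substrate, quenched with 80 mM CaCl2 at various times. Fluorescence polarization read at λex 485 nm / λem 520 nm.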
# Fl-pre-tRNA^Asp = experiment: FA titration: binding of compounds to Fl-pre-tRNA^Asp; parameters: species or system Bacillus subtilis; details: for change in anisotropy (ΔFA) upon binding to Fl-pre-tRNA^Asp: Figure 4A, buffer B; for Kd: read-out: Kd for Fl-pre-tRNA^Asp, 37°C
# How it was run: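 RNA first heat-denatured 3 min at 95°C, then refolded at 37°C. Kd taken from the dependence of the FA signal on compound concentration. Competition run at fixed compound with varied yeast tRNAMix in buffer B.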
# [1] = target: Bacillus subtilis RNase P; assay type: biochemical; details: read-out: IC50 for inhibition of RNase P; Buffer B (pH 7.2, 10 mM MgCl2, 100 mM KCl), 50 nM Fl-pre-tRNA^Asp, 0.4 nM RNase P, 4 nM P protein, 37°C
# native yeast tRNA^Phe = details: cited from earlier work
# [2] = target: Dictyostelium discoideum RNase P; details: read-out: Ki (non-competitive); cited from earlier work
# Escherichia coli RNase P = details: cited from earlier work
# [3] = Buffer B + 12 mg/ml yeast tRNA^Mix
# [4] = Buffer B, 50 nM Fl-pre-tRNA^Asp
Compound,change in anisotropy (ΔFA) upon binding to Fl-pre-tRNA^Asp (Fl-pre-tRNA^Asp) [mA],Kd (Fl-pre-tRNA^Asp; [3]) [µM],Kd (Fl-pre-tRNA^Asp; [4]) [µM],IC50 [1] [µM],IC50 (Escherichia coli RNase P) [µM],other results
"C[S+](C)[O-] [DMSO, dimethyl sulfoxide]",–,–,–,–,–,inhibition of RNase P activity (B. subtilis RNase P; 2% DMSO): 20%
"NC[C@H]1O[C@H](O[C@H]2[C@H](O)[C@@H](O[C@H]3O[C@H](CO)[C@@H](O)[C@H](N)[C@H]3O)[C@H](N)C[C@@H]2N)[C@H](N)[C@@H](O)[C@@H]1O [KanB, kanamycin B]",~35,540 ± 60,220 ± 20,52 ± 6,–,–
"NC[C@@H]1O[C@H](O[C@H]2[C@@H](O)[C@H](O[C@@H]3[C@@H](O)[C@H](N)C[C@H](N)[C@H]3O[C@H]3O[C@H](CN)[C@@H](O)[C@H](O)[C@H]3N)O[C@@H]2CO)[C@H](N)[C@@H](O)[C@@H]1O [NeoB, neomycin B]",~50,100 ± 20,90 ± 5,23 ± 3,60,Kd (native yeast tRNA^Phe): 90 µM; Ki [2]: 143 µM
COc1ccc(C[C@H](N)C(=O)N[C@H]2[C@@H](O)[C@H](n3cnc4c(N(C)C)ncnc43)O[C@@H]2CO)cc1 [puromycin],–,–,–,–,~3000,–
Spiramycin,–,–,–,–,–,effect on steady-state turnover (Escherichia coli RNase P): activate the steady-state turnover
nonidet P-40 [NP-40],–,–,–,–,–,effect on RNase P activity (B. subtilis RNase P; 0.01–0.1% v/v): unaffected
